According to ChEMBL document CHEMBL5724801, “EUbOPEN Chemogenomics Library - Multiplex” (2024):
Where “and” joins values, the source holds several entries; their conditions need not be identical. Equal values may be shown once.

How the values were obtained:
[1] = tested on: HEK-293T; assay: Multiplex assay against HEK293T; format: toxicity, cell-based; conditions: human
Method in brief: (§1)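 With compound added, live cells were imaged on a CQ1 microscope at 37°C and 5% CO2; staining with Hoechst33342, BioTracker Green Microtubule Cytoskeleton Dye, MitoTracker Red and Annexin V Alexa Fluor 680 had been done at seeding. The CellPathfinder machine-learning gating scheme split cells into Hoechst high-intensity objects or normal cells, normal cells into healthy, pyknosed or fragmented nuclei, and pyknosed cells into mitotic or apoptotic. The tubulin, mitochondrial-mass and membrane-permeability phenotypes are per cents of healthy-nucleus cells.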

[2] = tested on: Fibroblast; assay: Multiplex assay against human fibroblast; format: toxicity, cell-based; method in brief: as §1
[3] = 12 h, 1 µM, compound concentration 1 uM
[4] = 12 h, 10 µM, compound concentration 10 uM
[5] = 24 h, 1 µM, compound concentration 1 uM
[6] = 24 h, 10 µM, compound concentration 10 uM
[7] = 48 h, 1 µM, compound concentration 1 uM
[8] = 48 h, 10 µM, compound concentration 10 uM

O=C(Nc1ccccc1Cl)c1cnc2ccc(C3CCNCC3)cn12.O=C(O)C(=O)O
Population Apoptotic (%) [1, 3]: 13.38% and 9.73%
Population Fragmented Nuclei (%) [1, 3]: 1.98% and 9.79%
Population Hoechst High Intensity Objects (%) [1, 3]: 0.39% and 0%
Population Membrane Permeable-Phenotype (%) [1, 3]: 1.89% and 0%
Population Mitotic Cells (%) [1, 3]: 86.62% and 90.27%
Population Normal (%) [1, 3]: 99.61% and 100%
Population Pyknosed Nuclei (%) [1, 3]: 56.13% and 79.02%
Population Tubulin-Different-Phenotype (%) [1, 3]: 20.75% and 18.75%
Total Cell Count [1, 3]: 254 and 143
Population Apoptotic (%) [1, 4]: 16.08% and 15.91%
Population Fragmented Nuclei (%) [1, 4]: 4.31% and 3.38%
Population Hoechst High Intensity Objects (%) [1, 4]: 0.48% and 0%
Population Membrane Permeable-Phenotype (%) [1, 4]: 1.75% and 0%
Population Mitochondria Different-Phenotype (%) [1, 4]: 66.67% and 72.73%
Population Mitotic Cells (%) [1, 4]: 83.92% and 84.09%
Population Normal (%) [1, 4]: 99.52% and 100%
Population Pyknosed Nuclei (%) [1, 4]: 68.42% and 89.19%
Population Tubulin-Different-Phenotype (%) [1, 4]: 52.63% and 54.55%
Total Cell Count [1, 4]: 210 and 148
Population Apoptotic (%) [1, 5]: 19.23% and 23.68%
Population Fragmented Nuclei (%) [1, 5]: 1.95% and 4.9%
Population Hoechst High Intensity Objects (%) [1, 5]: 0.97% and 0%
Population Membrane Permeable-Phenotype (%) [1, 5]: 0.74% and 4.55%
Population Mitochondria Different-Phenotype (%) [1, 5]: 37.5% and 22.73%
Population Mitotic Cells (%) [1, 5]: 80.77% and 76.32%
Population Normal (%) [1, 5]: 99.03% and 100%
Population Pyknosed Nuclei (%) [1, 5]: 31.71% and 79.72%
Population Tubulin-Different-Phenotype (%) [1, 5]: 31.25% and 22.73%
Total Cell Count [1, 5]: 414 and 143
Population Apoptotic (%) [1, 6]: 34.45% and 29.91%
Population Fragmented Nuclei (%) [1, 6]: 4.76% and 4%
Population Healthy Nuclei (%) [1, 6]: 43.72% and 18%
Population Hoechst High Intensity Objects (%) [1, 6]: 0%
Population Membrane Permeable-Phenotype (%) [1, 6]: 0.99% and 3.7%
Population Mitochondria Different-Phenotype (%) [1, 6]: 74.26% and 51.85%
Population Mitotic Cells (%) [1, 6]: 65.55% and 70.09%
Population Normal (%) [1, 6]: 100%
Population Pyknosed Nuclei (%) [1, 6]: 51.52% and 78%
Population Tubulin-Different-Phenotype (%) [1, 6]: 81.19% and 40.74%
Total Cell Count [1, 6]: 231 and 150
Population Apoptotic (%) [1, 7]: 9.3% and 24.49%
Population Fragmented Nuclei (%) [1, 7]: 3.3% and 6.21%
Population Healthy Nuclei (%) [1, 7]: 83.82% and 32.92%
Population Hoechst High Intensity Objects (%) [1, 7]: 0.1% and 0%
Population Membrane Permeable-Phenotype (%) [1, 7]: 2.62% and 1.89%
Population Mitochondria Different-Phenotype (%) [1, 7]: 28.13% and 43.4%
Population Mitotic Cells (%) [1, 7]: 90.7% and 75.51%
Population Normal (%) [1, 7]: 99.9% and 100%
Population Apoptotic (%) [1, 8]: 20% and 23.23%
Population Fragmented Nuclei (%) [1, 8]: 3.53% and 4.03%
Population Healthy Nuclei (%) [1, 8]: 73.65% and 29.53%
Population Hoechst High Intensity Objects (%) [1, 8]: 0.21% and 0%
Population Membrane Permeable-Phenotype (%) [1, 8]: 1.97% and 0%
Population Mitochondria Different-Phenotype (%) [1, 8]: 64.51% and 56.82%
Population Mitotic Cells (%) [1, 8]: 80% and 76.77%
Population Normal (%) [1, 8]: 99.79% and 100%
Population Pyknosed Nuclei (%) [1, 8]: 22.82% and 66.44%
Population Tubulin-Different-Phenotype (%) [1, 8]: 33.24% and 81.82%
Population Fragmented Nuclei (%) [2, 3]: 12.96% and 7.79%
Population Healthy Nuclei (%) [2, 3]: 60.19% and 75.41%
Population Hoechst High Intensity Objects (%) [2, 3]: 0%
Population Membrane Permeable-Phenotype (%) [2, 3]: 1.54% and 2.72%
Population Mitochondria Different-Phenotype (%) [2, 3]: 7.69% and 10.87%
Population Mitotic Cells (%) [2, 3]: 93.1% and 73.17%
Population Normal (%) [2, 3]: 100%
Population Pyknosed Nuclei (%) [2, 3]: 26.85% and 16.8%
Population Tubulin-Different-Phenotype (%) [2, 3]: 17.69% and 23.91%
Total Cell Count [2, 3]: 216 and 244
Population Apoptotic (%) [2, 4]: 16.33% and 20.48%
Population Healthy Nuclei (%) [2, 4]: 62.09% and 63.64%
Population Hoechst High Intensity Objects (%) [2, 4]: 0% and 0.43%
Population Membrane Permeable-Phenotype (%) [2, 4]: 4.42% and 7.48%
Population Mitochondria Different-Phenotype (%) [2, 4]: 17.7% and 21.09%
Population Mitotic Cells (%) [2, 4]: 83.67% and 79.52%
Population Normal (%) [2, 4]: 100% and 99.57%
Population Pyknosed Nuclei (%) [2, 4]: 26.92% and 35.93%
Population Tubulin-Different-Phenotype (%) [2, 4]: 40.71% and 57.82%
Total Cell Count [2, 4]: 182 and 232
Population Apoptotic (%) [2, 5]: 14.29% and 25.71%
Population Fragmented Nuclei (%) [2, 5]: 11.52% and 3.52%
Population Healthy Nuclei (%) [2, 5]: 72.35% and 81.06%
Population Hoechst High Intensity Objects (%) [2, 5]: 0%
Population Membrane Permeable-Phenotype (%) [2, 5]: 4.46% and 3.8%
Population Mitochondria Different-Phenotype (%) [2, 5]: 8.92% and 15.22%
Population Mitotic Cells (%) [2, 5]: 85.71% and 74.29%
Population Normal (%) [2, 5]: 100%
Population Pyknosed Nuclei (%) [2, 5]: 16.13% and 15.42%
Population Tubulin-Different-Phenotype (%) [2, 5]: 19.75% and 25.54%
Total Cell Count [2, 5]: 217 and 227
Population Apoptotic (%) [2, 6]: 35.29% and 37.66%
Population Healthy Nuclei (%) [2, 6]: 67.43% and 62.44%
Population Hoechst High Intensity Objects (%) [2, 6]: 0%
